# Assay outcomes from PubChem.
# Tn6 DDE FP: inhibitors of Tn6 peptide binding to human fibrin DD(E) | P02675 | AID 720509 | actives 0.21% (n = 370,000) | inhibition, % at 8.3 µM | Fibrin DD(E) TRITC-Tn6 fluorescence polarization displacement;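 active = inhibition above a per-campaign cutoff: mean of compounds within control limits plus 3 SD, cut at about 15% in these data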;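 note: 0% = median of all compound wells on the plate and 100% = blocking peptide control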
# Target sequence (P02675 whole entry, looked up): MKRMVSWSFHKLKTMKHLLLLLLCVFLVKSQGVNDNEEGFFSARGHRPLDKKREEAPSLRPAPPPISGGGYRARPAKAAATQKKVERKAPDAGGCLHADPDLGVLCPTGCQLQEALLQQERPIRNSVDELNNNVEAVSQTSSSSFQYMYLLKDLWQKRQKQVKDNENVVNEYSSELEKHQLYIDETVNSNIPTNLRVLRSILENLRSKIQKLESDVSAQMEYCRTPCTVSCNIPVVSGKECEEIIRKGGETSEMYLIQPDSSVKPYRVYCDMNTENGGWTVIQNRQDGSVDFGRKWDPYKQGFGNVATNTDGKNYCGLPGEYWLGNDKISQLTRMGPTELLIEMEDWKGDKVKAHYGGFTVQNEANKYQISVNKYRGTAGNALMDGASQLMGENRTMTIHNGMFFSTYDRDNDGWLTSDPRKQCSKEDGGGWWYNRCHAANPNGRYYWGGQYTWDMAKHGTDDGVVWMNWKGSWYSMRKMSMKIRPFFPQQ
# Cardiac RTF inh: cardiac RTF calcium desensitization; IANBD-labeled cardiac RTF, Ca2+ fluorescence; AID 493244; P19429+P45379; actives 0.12% (n = 340,000); inhibition, % at 7.15 µM;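 active = inhibition above the mean inhibition of all tested compounds plus 3 SD, cut at about 17% in these data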;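 note: assay run at fixed EC70 calcium of 1.6 mM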
# Tn7 DDE FP: DD(E)-Tn7 binding inhibition, primary FP screen. P02675. FP displacement of FITC-Tn7 peptide from fibrin DD(E); 0% = median of compound wells per plate. inhibition, % at 8.3 µM. actives 0.13% (n = 370,000);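 active = inhibition above the mean of compounds falling within the control limits plus 3 SD of them, cut at about 14% in these data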;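 note: 0% = plate median of compound wells and 100% = 10 µM Aha-Tn7 peptide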
#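 assay system = human clot-derived fibrin DD(E) complex | quantity = Fibrin-DD(E) at 2 µM final | timing = 10 min preincubation, 3 h with tracer, room temperature | signal = fluorescence polarization | measure = percent inhibition | benchmarks = high control wells with 10 µM unlabelled Aha-Tn7 peptide (full inhibition) | replicates = singlicate testing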
# C-LANA FP: blocks KSHV LANA C-terminal domain binding to DNA | MBP-C-LANA/FAM-LBS DNA binding, fluorescence polarization | inhibition, % at 9 µM | actives 0.078% (n = 340,000);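 active = highest replicate inhibition at or above 60% at 9 µM, even if other replicates fall short; inactive = all replicates below 60% inhibition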;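 note: 0% = neutral control wells and 100% = 4 µM acridine orange control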
# Keap1 Nrf2 FP: disrupts human Keap1 binding to Nrf2 peptide. AID 504523. inhibition, % at 9.4 µM. Keap1 Kelch-Nrf2 peptide fluorescence polarization, 1536-well. Q14145. actives 0.15% (n = 340,000); in the data active = inhibition above about 12%;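 note: human Keap1 Kelch domain with fluorescein labeled Nrf2 9mer peptide probe; 0% = neutral control wells and 100% = peptide positive control; higher means more block of Keap1 binding to Nrf2 peptide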
# cardiac RTF act: increases calcium sensitivity of human cardiac regulated thin filaments. P19429+P45379. IANBD-labeled TnC RTF fluorescence at EC20 calcium; 0% EC20 calcium, 100% full calcium. activation, % at 7.2 µM. actives 0.24% (n = 340,000). AID 493008;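 active = activation above the mean over all tested compounds plus 3 SD, cut at about 30% in these data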;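 note: rise in fluorescence read as greater calcium sensitivity of cardiac thin filaments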
# Keap1 TSA: binders of human Keap1 Kelch domain. max delta Tm, degrees C. AID 651823. Keap1 Kelch thermal shift, delta Tm; active compounds read high. shares compounds with Keap1 Nrf2 FP. actives 8% (n = 400); in the data active = max delta Tm above about 0.48 degrees C
# Sypro dye melt: dye artifact in Keap1 thermal shift counter-screen. shares compounds with Keap1 Nrf2 FP. Sypro Orange dye-only thermal melt, no protein, delta Tm; top dose 26 µM. delta Tm, degrees C (test concentration not listed). 140 tested, under 10 active. AID 651858;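 active = at highest dose tested, delta Tm positive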
# Tn7 DDE conf: confirmation of inhibitors of Tn7 binding to human fibrin DD(E); shares compounds with Tn7 DDE FP; FP displacement of TRITC-Tn7 peptide from DD(E); 0% set at plate's compound-well median; inhibition, % at 8.3 µM; actives 5% (n = 460);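 active = inhibition above the campaign cutoff, the mean of compounds within control limits plus 3 SD, cut at about 14% in these data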;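 note: 100% = median FP of high control wells holding Aha-Tn7 inhibitor peptide; displacers lower polarization since freed probe rises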
# Tn7 DDE ctr: DD(E)-Tn7 binding inhibition, counter-screen. fibrin DD(E), TRITC-Tn7 probe displacement, fluorescence polarization. actives 3% (n = 460). inhibition, % at 8.3 µM. AID 720633. shares compounds with Tn7 DDE FP;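 active = inhibition above the cutoff, the mean of compounds lying between the control bounds plus 3 SD of those compounds, cut at about 17% in these data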;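 note: 0% = median of compound sample wells and 100% = excess unlabeled Aha-Tn7 peptide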
# DDE Tn6 FP ctr: counter-screen for inhibitors of Tn6 peptide binding to fibrin DD(E); shares compounds with Tn6 DDE FP; TRITC-Tn6 fluorescence polarization displacement; 0% = median of compound wells, not DMSO; inhibition, % at 8.3 µM; actives 2% (n = 680);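 active = inhibition above the mean of test compounds lying between the control limits plus 3 SD of those, cut at about 14% in these data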;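 note: 0% = median of compound wells and 100% = wells with Aha-Tn7 blocking peptide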
# Tn6 DDE conf: confirmation of inhibitors of Tn6 binding to human fibrin DD(E). shares compounds with Tn6 DDE FP. actives 10% (n = 680). FP displacement of TRITC-Tn6 peptide from DD(E); 0% = per-plate median of test wells. inhibition, % at 8.3 µM;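 active = inhibition above the mean of compounds lying within the control limits plus 3 SD, cut at about 16% in these data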;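 note: 100% = high control wells holding a competing inhibitor peptide at 10 µM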
# * marks the source's active call; other numbers are inactive results; i = inactive; x = not tested or not shown; + = active, no number. The list is not random: actives were taken first. Their share in the collection is about 0.73%.
SMILES,Tn6 DDE FP,Cardiac RTF inh,Tn7 DDE FP,C-LANA FP,Keap1 Nrf2 FP,cardiac RTF act,Keap1 TSA,Tn7 DDE conf,Tn7 DDE ctr,others
O=C1c2cccc3c(O)ccc(c23)C(=O)N1c1ccc(Cl)cc1,13.5,i,40.3*,71.3,39.1*,531.5*,0.21,3.0,7.8,
O=C(/C=C/c1ccc(N2CCC(c3ccccc3)=N2)cc1)c1ccccc1,-8.0,x,-3.0,x,x,x,x,x,x,
CC(C)NS(=O)(=O)c1ccc(CCC(=O)Nc2ccc3c(c2)OCCO3)cc1,7.7,-4.2,-0.5,-0.6,-2.1,3.5,x,x,x,
O=C1c2cccc3c(O)ccc(c23)C(=O)N1Cc1ccco1,11.6,i,55.9*,75.9*,37.2*,574.0*,0.29,6.0,4.3,
COc1cccc(-c2ccc3c(c2)[C@@H]2C[C@H]4[C@@H](CN2CC3)[C@H](C)ON4C)c1,-5.1,x,-0.7,x,x,x,x,x,x,
Oc1ccc2nnc3c(Br)cnn3c2c1,-6.5,-115.9,17.1*,67.5*,37.1*,84.3*,-0.17,10.8,-0.9,
CC(C)C1OC2(C)OC(=N)C1(C#N)C(C#N)(C#N)C2c1ccccc1 (centres undefined),20.2*,-27.8,9.3,94.1*,21.1*,9.6,-0.06,x,x,Sypro dye melt=-30.8;DDE Tn6 FP ctr=-2.9;Tn6 DDE conf=2.4
O=C1CCCCC(=O)[C@H](O)C[C@H](COCc2ccccc2)O1,3.2,x,5.0,x,x,x,x,x,x,
C=CCN1C(=O)[C@]2(c3ccccc31)C1CCCC=C1C(C#N)=C(N)C2(C#N)C#N (some centres undefined),-5.1,-3.5,2.9,1.0,-1.8,-0.4,x,x,x,
O=C1NC2=C(C(=O)CCC2)C(c2ccccc2Cl)N1 (centres undefined),-5.8,-22.1,1.2,-0.4,1.3,19.3,x,x,x,
COc1ccc(C2C(C(=O)c3cccs3)=C(O)C(=O)N2c2cccc(C)n2)cc1 (centres undefined),-3.3,5.6,-4.6,0.2,-2.2,0.5,x,x,x,
O=C1C=CC(=O)c2c(O)c(N3CCN(CCO)CC3)c(Cl)c(O)c21,39.8*,0.8,-6.1,4.3,38.5*,-5.7,-0.07,x,x,Sypro dye melt=-22;DDE Tn6 FP ctr=-4.2;Tn6 DDE conf=9.5
O=C(c1ccccc1)c1ccc(O)cc1O,0.1,-237.9,33.8*,103.3*,59.4*,156.6*,-0.15,11.9,-12.2,
CN1/C(=C\C=O)C(C)(C)c2ccccc21,-2.1,-20.4,3.9,-0.3,-1.7,-2.9,x,x,x,
COc1ccc2noc3c2c1C(=O)c1ccccc1-3,52.3*,i,-5.6,129.7*,106.1*,+,0.04,x,x,Sypro dye melt=6.24*;DDE Tn6 FP ctr=53.3*;Tn6 DDE conf=14.5
O=C(NCCc1ccccc1)C1CCN(S(=O)(=O)c2cccc3nonc23)CC1,6.1,-7.8,-8.3,-0.9,0.2,-2.4,x,x,x,
CN(C)/C=C1\SC(=S)N(c2ccc(F)cc2)C1=O,4.2,-5.3,-0.9,1.8,-1.6,3.3,x,x,x,
CN(C)c1ccc(C(=O)C=Cc2ccc([N+](=O)[O-])cc2)cc1,-1.8,x,-5.4,x,x,x,x,x,x,
CN1C(=O)c2cccc3c(Cl)ccc(c23)C1=O,-3.2,-0.1,1.6,-0.5,-6.6,13.2,x,x,x,
CCOc1ccc(NC(=O)CCN2CCCCC2)cc1,-6.7,-3.0,15.8*,0.4,3.9,2.4,x,4.2,4.3,
Cc1cc2nc3c(=O)[nH]c(=O)[nH]c3nc2c([N+](=O)[O-])c1N,-5.7,-133.1,31.2*,109.2*,89.1*,139.5*,0.18,11.3,7.1,Sypro dye melt=-26.8
CCCCCCn1c(=O)[nH]c2nc3cc(N)c(C)cc3nc2c1=O,-10.7,i,30.4*,48.6,27.3*,627.3*,0.59,-0.4,6.6,Sypro dye melt=-21.2
COc1ccc(N=Nc2nc3cc(Br)c(Br)cc3n2C)c(OC)c1,-0.1,-42.3,27.6*,24.3,12.6*,47.4*,0.04,11.2,-3.3,
COCCN1CCCc2nc(-c3ccc(Br)cc3)ccc21,10.1,x,6.3,x,x,x,x,x,x,
Fc1cccc(Nc2nc3ccccc3n3nnnc23)c1,5.6,-7.4,3.7,0.7,-0.7,5.7,x,x,x,
SMILES,Tn6 DDE FP,Cardiac RTF inh,Tn7 DDE FP,C-LANA FP,Keap1 Nrf2 FP,cardiac RTF act,Keap1 TSA,Tn7 DDE conf,Tn7 DDE ctr,others
CCN1CC=C2C(C1)C(c1ccc(Cl)s1)C(C#N)=C(N)C2(C#N)C#N (centres undefined),15.8*,-26.8,3.1,36.2,21.0*,30.0*,-0.04,x,x,DDE Tn6 FP ctr=-1.5;Tn6 DDE conf=-2.8
COc1cccc(/C=C2\CC3(OC(=O)c4ccc(F)cc4)CCCN2C3)c1 (centres undefined),0.8,x,-5.2,x,x,x,x,x,x,
CCC1(c2ccccc2)NC(=O)N(CC(=O)Nc2ccc(OC)nc2)C1=O (centres undefined),-1.5,-79.8,22.1*,88.3*,60.7*,61.5*,-0.12,5.2,-4.0,
CC(C)(C)c1cc[n+](-c2[nH]c(=O)sc2/C=N/NC([S-])=Nc2ccccc2)cc1,-4.4,-127.2,20.0*,51.4,30.9*,80.8*,-0.09,-5.6,-10.5,Sypro dye melt=-22.6
CNc1ccc2c3c(cccc13)C(=O)N(C)C2=O,47.4*,i,-6.3,109.0*,109.2*,+,0,x,x,DDE Tn6 FP ctr=53.3*;Tn6 DDE conf=42.9*
CC1CCC2(CCC(=O)N2CCCO)CC1 (centres undefined),4.6,x,-0.9,x,x,x,x,x,x,
COc1ccc(CCC(=O)N2CCN(c3ccccc3)CC2)cc1OC,1.4,-7.1,15.3*,-0.1,0.0,-5.7,x,-2.8,-14.4,
Cc1ccc(C2C(C(=O)c3cccs3)=C(O)C(=O)N2c2nnc(C)s2)cc1 (centres undefined),-4.3,-56.1,31.6*,27.4,1.2,25.5,x,3.3,-1.1,
CN1CCN(NC(=O)Nc2cccc(Cl)c2Cl)CC1,-1.3,x,6.1,-1.1,-2.0,x,x,x,x,
